Laboratory results taken from ChEMBL document CHEMBL4270564, “Synergistic inhibition of the Hedgehog pathway by newly designed Smo and Gli antagonists bearing the isoflavone scaffold” (Eur J Med Chem, 2018).
One block for each compound: values may come before it. Active and inactive are the calls of the source. The rule behind the calls is not given here.

Tests used:
[1] = target: T1, Zinc finger protein GLI1 (Mus musculus, UniProt P47806); experiment: Inhibition of Gli1 transcriptional activity in mouse embroyonic fibroblasts after 24 hrs by renilla luciferase reporter gene assay
T1 sequence (P47806 whole entry): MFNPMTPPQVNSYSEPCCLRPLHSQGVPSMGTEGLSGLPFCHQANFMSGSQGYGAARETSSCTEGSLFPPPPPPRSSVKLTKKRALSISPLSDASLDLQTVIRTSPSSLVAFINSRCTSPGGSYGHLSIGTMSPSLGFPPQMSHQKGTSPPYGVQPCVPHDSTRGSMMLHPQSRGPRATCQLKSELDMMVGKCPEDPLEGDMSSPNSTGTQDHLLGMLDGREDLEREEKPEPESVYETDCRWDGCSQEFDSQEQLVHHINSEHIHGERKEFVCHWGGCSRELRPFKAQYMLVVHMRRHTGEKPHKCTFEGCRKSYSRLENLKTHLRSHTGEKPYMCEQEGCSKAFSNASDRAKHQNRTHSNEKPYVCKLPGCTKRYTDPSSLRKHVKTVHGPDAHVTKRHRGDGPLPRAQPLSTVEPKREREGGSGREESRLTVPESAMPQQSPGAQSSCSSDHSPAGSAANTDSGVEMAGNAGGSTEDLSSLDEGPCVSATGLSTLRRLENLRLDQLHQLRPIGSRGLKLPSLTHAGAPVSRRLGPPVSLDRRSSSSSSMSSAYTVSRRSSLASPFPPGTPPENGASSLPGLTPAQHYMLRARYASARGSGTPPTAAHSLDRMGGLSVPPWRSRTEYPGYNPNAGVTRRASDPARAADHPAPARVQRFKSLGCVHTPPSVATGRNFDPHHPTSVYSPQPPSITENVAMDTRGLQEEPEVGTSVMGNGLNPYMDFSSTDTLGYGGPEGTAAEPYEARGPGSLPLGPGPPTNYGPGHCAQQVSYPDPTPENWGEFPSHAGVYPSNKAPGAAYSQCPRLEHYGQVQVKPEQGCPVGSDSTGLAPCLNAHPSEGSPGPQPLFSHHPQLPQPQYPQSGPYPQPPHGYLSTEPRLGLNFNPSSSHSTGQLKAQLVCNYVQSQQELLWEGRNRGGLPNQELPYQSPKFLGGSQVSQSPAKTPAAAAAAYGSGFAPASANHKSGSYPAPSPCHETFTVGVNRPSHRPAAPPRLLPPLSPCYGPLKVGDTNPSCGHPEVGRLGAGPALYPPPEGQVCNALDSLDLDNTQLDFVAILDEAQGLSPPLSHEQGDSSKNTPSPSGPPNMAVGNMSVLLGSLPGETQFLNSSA
Summary of the method: (§1)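 Wild-type MEFs expressing ectopic Gli1 were transfected with 12XGliBS-Luc, pRL-TK Renilla and empty or Gli1 vector. They were exposed to rising compound concentrations for 24 h; DMSO-only controls. Luciferase/Renilla ratio; mean ± SD of three independent experiments.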

[2] = target: Protein smoothened (Mus musculus, UniProt P56726); experiment: Antagonist activity at smo in SAG-treated mouse Light2 cells after 48 hrs by renilla luciferase reporter gene assay; type: functional
Protein smoothened, sequence (P56726 whole entry): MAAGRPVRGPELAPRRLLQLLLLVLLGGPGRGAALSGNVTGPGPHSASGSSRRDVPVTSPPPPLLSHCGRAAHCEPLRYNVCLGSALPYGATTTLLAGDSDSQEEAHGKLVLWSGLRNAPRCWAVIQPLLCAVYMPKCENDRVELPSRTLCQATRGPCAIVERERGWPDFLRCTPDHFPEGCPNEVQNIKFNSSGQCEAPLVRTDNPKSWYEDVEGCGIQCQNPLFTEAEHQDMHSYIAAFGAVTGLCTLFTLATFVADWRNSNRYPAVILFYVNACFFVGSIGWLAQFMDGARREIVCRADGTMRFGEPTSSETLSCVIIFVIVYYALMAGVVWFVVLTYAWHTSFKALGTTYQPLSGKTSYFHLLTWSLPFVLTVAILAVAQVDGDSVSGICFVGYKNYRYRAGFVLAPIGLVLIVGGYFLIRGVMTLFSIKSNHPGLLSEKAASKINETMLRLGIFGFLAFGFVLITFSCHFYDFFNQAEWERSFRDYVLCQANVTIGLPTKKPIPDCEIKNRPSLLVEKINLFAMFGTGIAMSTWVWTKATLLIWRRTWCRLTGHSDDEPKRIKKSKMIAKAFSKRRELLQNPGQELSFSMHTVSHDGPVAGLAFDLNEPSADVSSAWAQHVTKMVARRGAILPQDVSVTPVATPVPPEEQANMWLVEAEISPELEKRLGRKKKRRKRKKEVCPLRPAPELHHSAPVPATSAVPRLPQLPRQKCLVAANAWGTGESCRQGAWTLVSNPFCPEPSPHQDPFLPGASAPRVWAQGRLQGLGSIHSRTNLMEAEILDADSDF
Summary of the method: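 NIH3T3 Shh-Light II cells carry a stable Gli-responsive firefly luciferase reporter plus pRL-TK Renilla. They were stimulated with SAG 200 nM and treated with compound for 48 h. Read-out was dual-luciferase, as the Luciferase/Renilla ratio. Mean ± SD of three independent experiments, each in triplicate.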

[3] = tested on: Medulloblastoma cell; experiment: Growth inhibition of mouse Ptch+/- medulloblastoma cells at 0.125 uM after 72 hrs relative to control; type: functional; conditions: read-out: GI
Summary of the method: (§2)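 Primary medulloblastoma cells were freshly isolated from Ptch+/- mouse tumors. They were kept in short-term culture in Neurobasal Media-A with B27 minus vitamin A to retain Hh sensitivity. Cells were exposed to single compounds for 72 h, and percent growth inhibition was reported as mean ± SD.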

[4] = target: T2, Zinc finger protein GLI1 (Mus musculus) (UniProt P47806); experiment: Inhibition of Gli1 transcriptional activity in Smo-/- mouse embroyonic fibroblasts up to 20 uM after 24 hrs by renilla luciferase reporter gene assay
T2 sequence (whole entry): T1 sequence (P47806 whole entry)
Summary of the method: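 Smo-/- MEFs were transfected with 12xGliBS-Luc and pRL-TK Renilla plus empty or Gli1 vector. They were treated with increasing concentrations of compound for 24 h; DMSO-only controls. Read-out was luciferase normalized to Renilla. Mean ± SD of three independent experiments; t-test versus DMSO.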

[5] = tested on: Medulloblastoma cell; experiment: Growth inhibition of mouse Ptch+/- medulloblastoma cells at 1 uM after 72 hrs relative to control; type: functional; conditions: read-out: GI; summary of the method: as §2
[6] = tested on: MEF; experiment: Downregulation of Gli1 levels in SuFu-/- mouse embroyonic fibroblasts up to 20 uM after 48 hrs by qRT-PCR
[7] = tested on: Medulloblastoma cell; experiment: Growth inhibition of mouse Ptch+/- medulloblastoma cells at 0.5 uM after 72 hrs relative to control; type: functional; conditions: read-out: GI; summary of the method: as §2
[8] = tested on: Medulloblastoma cell; experiment: Growth inhibition of mouse Ptch+/- medulloblastoma cells at 2 uM after 72 hrs relative to control; type: functional; conditions: read-out: GI
[9] = tested on: MEF; experiment: Downregulation of Gli2 levels in SuFu-/- mouse embroyonic fibroblasts up to 20 uM after 48 hrs by qRT-PCR
[10] = tested on: Medulloblastoma cell; experiment: Growth inhibition of mouse Ptch+/- medulloblastoma cells at 0.25 uM after 72 hrs relative to control; type: functional; conditions: read-out: GI; summary of the method: as §2
[11] = target: T2, Zinc finger protein GLI1 (Mus musculus); experiment: Inhibition of Gli1 transcriptional activity in mouse embroyonic fibroblasts up to 30 uM after 24 hrs by renilla luciferase reporter gene assay; summary of the method: as §1
[12] = target: Protein smoothened (Mus musculus) (UniProt P56726); experiment: Antagonist activity at smo in SuFu-/- mouse embroyonic fibroblasts assessed as downregulation of Gli1 mRNA levels after 48 hrs by qRT-PCR method; type: functional
Protein smoothened (Mus musculus), sequence (P56726 whole entry): as above
Summary of the method: (§3)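 SuFu-/- MEFs were grown in DMEM with 10% FBS, antibiotics and L-glutamine, then treated with compound for 48 h; DMSO-only controls. Gli1 and Gli2 mRNA were measured by qRT-PCR and normalized to HPRT. Mean ± SD of three independent experiments; Student's t-test versus DMSO.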

[13] = tested on: Medulloblastoma cell; experiment: Synergistic growth inhibition of mouse Ptch+/- medulloblastoma cells at 0.25 uM after 72 hrs in presence of Gli inhibitor GlaB; type: functional; conditions: read-out: GI
Summary of the method: (§4)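 Freshly isolated Ptch+/- mouse medulloblastoma primary cells were held in short-term Neurobasal-A/B27 (minus vitamin A) culture. They were treated for 72 h with a binary combination of a Gli1 antagonist and a Smo antagonist, each at the stated concentration. Percent growth inhibition was reported.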

[14] = tested on: Medulloblastoma cell; experiment: Synergistic growth inhibition of mouse Ptch+/- medulloblastoma cells at 0.125 uM after 72 hrs in presence of Gli inhibitor GlaB; type: functional; conditions: read-out: GI; summary of the method: as §4
[15] = target: Protein smoothened (Mus musculus) (UniProt P56726); experiment: Antagonist activity at smo in SuFu-/- mouse embroyonic fibroblasts assessed as downregulation of Gli2 mRNA levels after 48 hrs by qRT-PCR method; type: functional; summary of the method: as §3
[16] = tested on: Medulloblastoma cell; experiment: Synergistic growth inhibition of mouse Ptch+/- medulloblastoma cells at 0.5 uM after 72 hrs in presence of Gli inhibitor GlaB; type: functional; conditions: read-out: GI; summary of the method: as §4

IC50 ([1]; read-out: IC50): 10.7 µM | IC50 ([2]; read-out: IC50): 6.97 µM
Structure (SMILES): COc1cc(OC)c2c(=O)c(-c3ccc(OCC=C(C)C)c(OC)c3)coc2c1

IC50 ([2]; read-out: IC50): > 30 µM
Structure (SMILES): COc1cc(OC)c2c(=O)c(-c3ccc(OC)c(OCc4ccc(C(N)=O)cc4)c3)coc2c1
IC50 [1]: Nd(Toxic)

IC50 ([1]; read-out: IC50): 17.1 µM | IC50 ([2]; read-out: IC50): 3.72 µM
Structure (SMILES): COc1cc(OC)c2c(=O)c(-c3ccc(OC)c(OCc4ccccc4)c3)coc2c1

IC50 ([2]; read-out: IC50): > 30 µM
Structure (SMILES): COC(=O)c1ccc(COc2cc(-c3coc4cc(OC)cc(OC)c4c3=O)ccc2OC)cc1
IC50 [1]: Nd(Toxic)

IC50 ([2]; read-out: IC50): > 30 µM
Structure (SMILES): COc1cc(OC)c2c(=O)c(-c3ccc(OC)c(OCc4ccc([N+](=O)[O-])cc4)c3)coc2c1
IC50 [1]: Nd(Toxic)

IC50 ([1]; read-out: IC50): 26.7 µM | IC50 ([2]; read-out: IC50): 10.5 µM
Structure (SMILES): COc1cc(OC)c2c(=O)c(-c3cccc(OCc4ccc(C(F)(F)F)cc4)c3)coc2c1

Further lines, the compound ahead of its results:

Structure (SMILES): COc1cc(OC)c2c(=O)c(-c3ccc(OCc4ccccc4)c(OC)c3)coc2c1
IC50 ([1]; read-out: IC50): 39.2 µM | IC50 ([2]; read-out: IC50): 6.92 µM

Structure (SMILES): COc1cc(OC)c2c(=O)c(-c3ccc(OC)c(OCc4ccc(C(F)(F)F)cc4)c3)coc2c1
inhibition of growth at 0.125 µM [3]: 37.7% | inhibition [4]: Active | inhibition of growth at 1 µM [5]: 50.9% | IC50 ([1]; read-out: IC50): 11.5 µM | Activity [6]: Active | inhibition of growth at 0.5 µM [7]: 44.5% | inhibition of growth at 2 µM [8]: 54% | Activity [9]: Active | IC50 ([2]; read-out: IC50): 2.58 µM | inhibition of growth at 0.25 µM [10]: 40.6%

Structure (SMILES): COc1cc(OC)c2c(=O)c(-c3ccc(OC)c(OCC=C(C)C)c3)coc2c1
inhibition of growth at 0.125 µM [3]: 5.9% | inhibition [4]: Active | inhibition of growth at 1 µM [5]: 35.6% | IC50 ([1]; read-out: IC50): 5.7 µM | Activity [6]: Active | inhibition of growth at 0.5 µM [7]: 29.2% | inhibition of growth at 2 µM [8]: 55.4% | Activity [9]: Active | IC50 ([2]; read-out: IC50): 2.87 µM | inhibition of growth at 0.25 µM [10]: 26.3%

Structure (SMILES): COc1cc(OC)c2c(=O)c(-c3ccc(OC)c(OCc4ccc(C#N)cc4)c3)coc2c1
IC50 [1]: Nd(Toxic) | IC50 ([2]; read-out: IC50): 16 µM

Structure (SMILES): CS(=O)(=O)c1ccc(C(=O)Nc2ccc(Cl)c(-c3ccccn3)c2)c(Cl)c1
inhibition [11]: inactive

Structure (SMILES): COc1cc(OC)c2c(=O)c(-c3cccc(OCC=C(C)C)c3)coc2c1
IC50 ([1]; read-out: IC50): > 20 µM | IC50 ([2]; read-out: IC50): > 30 µM

Structure (SMILES): COc1cc(OC)c2c(=O)c(-c3cccc(O)c3)coc2c1
IC50 [1]: Nd(Toxic) | IC50 ([2]; read-out: IC50): > 30 µM

Structure (SMILES): COc1cc(OC)c2c(=O)c(-c3ccc(OC)c(OC/C=C(\C)CCC=C(C)C)c3)coc2c1
IC50 ([1]; read-out: IC50): 21.2 µM | IC50 ([2]; read-out: IC50): 3.61 µM

Structure (SMILES): COc1cc(OC)c2c(=O)c(-c3ccc(OCc4ccc(C(F)(F)F)cc4)c(OC)c3)coc2c1
inhibition of growth at 0.125 µM [3]: 20.8% | inhibition [4]: inactive | inhibition of growth at 1 µM [5]: 51.8% | inhibition [12]: inactive | IC50 ([1]; read-out: IC50): 55.3 µM | inhibition of growth at 0.5 µM [7]: 32.5% | inhibition of growth at 2 µM [8]: 54.2% | inhibition of growth at 0.25 µM [13]: 53.1% | inhibition of growth at 0.125 µM [14]: 33.5% | inhibition [15]: inactive | inhibition of growth at 0.5 µM [16]: 60.1% | IC50 ([2]; read-out: IC50): 3.48 µM | inhibition of growth at 0.25 µM [10]: 23.5%

Structure (SMILES): COc1cc(OC)c2c(=O)c(-c3ccc(OCC=C(C)C)c(OCC=C(C)C)c3)coc2c1
inhibition of growth at 0.125 µM [3]: 28.6% | inhibition of growth at 1 µM [5]: 55.9% | inhibition of growth at 0.5 µM [7]: 46.6% | inhibition of growth at 2 µM [8]: 65.1% | inhibition of growth at 0.25 µM [10]: 42.4%

Structure (SMILES): COc1cc(OC)c2c(=O)c(-c3ccc(OC/C=C(\C)CCC=C(C)C)c(OC)c3)coc2c1
IC50 [1]: Nd(Toxic) | IC50 [2]: Nd(Toxic)

Structure (SMILES): COc1cc(OC)c2c(=O)c(-c3ccc(OCc4ccccc4)c(OCc4ccccc4)c3)coc2c1
inhibition of growth at 0.125 µM [3]: 33.3% | inhibition [4]: inactive | inhibition of growth at 1 µM [5]: 61.2% | inhibition [12]: inactive | IC50 ([1]; read-out: IC50): 57.7 µM | inhibition of growth at 0.5 µM [7]: 51.4% | inhibition of growth at 2 µM [8]: 66.6% | inhibition of growth at 0.25 µM [13]: 63.4% | inhibition of growth at 0.125 µM [14]: 38.3% | inhibition [15]: inactive | inhibition of growth at 0.5 µM [16]: 70% | IC50 ([2]; read-out: IC50): 0.29 µM | inhibition of growth at 0.25 µM [10]: 44.2%
